Calls of active or inactive are those of the source.
Assays:
[1] = system: Mus musculus; experiment: Antinociceptive activity in CD1 mouse assessed as tail withdrawal latency at 0.6 nmol, icv measured after 15 to 30 mins by tail flick test; assay type: functional, organism-based
How it was run: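 Male CD-1 mice given i.c.v. injection (5 µL; 2 mm caudal, 2 mm lateral to bregma, 3 mm deep) under light isoflurane. Radiant heat focused 3-4 cm from the tail tip; withdrawal latency recorded, cut-off 15 s. Baseline is the mean of three readings 15 min apart; readings at 15-120 min; %MPE.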

[2] = system: Mus musculus; experiment: Antinociceptive activity in CD1 mouse assessed as paw licking and jumping latency at 0.6 nmol, icv measured after 15 to 30 mins by hot plate test; assay type: functional, organism-based
How it was run: (§1)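 Male CD-1 mice, 25-30 g, lightly isoflurane-anaesthetised; i.c.v. injection 2 mm caudal, 2 mm lateral to bregma, 3 mm deep, 5 µL. Hot plate held at 55.0 °C; latency to paw lick or jump, cut-off 60 s. Baseline is the mean of three readings 15 min apart. Latencies taken at 15-120 min after dosing and expressed as %MPE.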

[3] = system: Mus musculus; experiment: Antinociceptive activity in CD1 mouse assessed as tail withdrawal latency at 3000 nmol, iv measured after 15 to 60 mins by tail flick test relative to vehicle-treated control; assay type: functional
How it was run: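 Male CD-1 mice, lightly isoflurane-anaesthetised, given tail-vein injection at 5 mL/kg. Tail-flick latency to radiant heat focused 3-4 cm from the tail tip, cut-off 15 s. Baseline is the mean of three readings; readings at 15-180 min; expressed as %MPE. Mean ± S.E.M.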

[4] = system: Mus musculus; experiment: Antinociceptive activity in CD1 mouse assessed as paw licking and jumping latency at 3000 nmol, iv measured after 15 to 60 mins by hot plate test relative to vehicle-treated control; assay type: functional
How it was run: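 Male CD-1 mice, 25-30 g, lightly isoflurane-anaesthetised, dosed into the tail vein at 5 mL/kg. Hot plate at 55.0 °C; latency to paw lick or jump, cut-off 60 s. Baseline is the mean of three readings 15 min apart; readings to 180 min. %MPE = (post-drug − baseline)/(cut-off − baseline)×100. Mean ± S.E.M.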

[5] = system: Mus musculus; experiment: Antinociceptive activity in CD1 mouse assessed as paw licking and jumping latency at 0.6 nmol, icv measured after 30 to 45 mins by hot plate test relative to vehicle-treated control; assay type: functional; how it was run: as §1
[6] = biological target: Mu-type opioid receptor (Cavia porcellus, UniProt P97266); experiment: Inhibition of MOR in Hartley guinea pig ileum longitudinal muscle myenteric plexus assessed as inhibition of electrically-stimulated muscle contraction after 3 mins; assay type: tissue-based
Sequence of Mu-type opioid receptor (P97266 whole entry): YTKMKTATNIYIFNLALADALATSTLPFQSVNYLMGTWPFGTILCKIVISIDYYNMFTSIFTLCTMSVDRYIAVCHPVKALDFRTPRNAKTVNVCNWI
How it was run: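 Longitudinal muscle-myenteric plexus strips from male Hartley guinea pigs (150-400 g) in oxygenated Krebs at 37 °C. Stimulated at 0.1 Hz, 0.4 ms pulses, supramaximal voltage. […] IC₅₀ by Hill fit, at least four assays.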

[7] = biological target: Delta-type opioid receptor (Mus musculus, UniProt P32300); experiment: Inhibition of DOR in ICR mouse vas deferens assessed as inhibition of electrically-stimulated muscle contraction after 3 mins; design: species or system Muscle tissue
Sequence of Delta-type opioid receptor (Mus musculus, UniProt P32300) (P32300 whole entry): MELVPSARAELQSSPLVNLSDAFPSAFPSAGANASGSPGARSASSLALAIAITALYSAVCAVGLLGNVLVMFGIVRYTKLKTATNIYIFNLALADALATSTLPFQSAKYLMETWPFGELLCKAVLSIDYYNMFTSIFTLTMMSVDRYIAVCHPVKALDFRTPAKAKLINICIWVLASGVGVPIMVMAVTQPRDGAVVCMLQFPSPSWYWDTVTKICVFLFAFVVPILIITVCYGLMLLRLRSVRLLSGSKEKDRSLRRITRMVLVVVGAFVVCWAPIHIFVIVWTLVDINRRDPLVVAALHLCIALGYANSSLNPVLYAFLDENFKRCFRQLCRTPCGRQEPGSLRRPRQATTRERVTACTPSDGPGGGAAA
How it was run: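 Vas deferens from male ICR mice, 25-30 g, in Mg-free Krebs at 37 °C under 95% O₂/5% CO₂. Transmural stimulation at 0.1 Hz, 2.0 ms pulses, supramaximal voltage. Cumulative curves over five to seven concentrations; inhibition read 3 min after each addition. IC₅₀ from a Hill fit, at least four assays.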

[8] = biological target: Delta-type opioid receptor (Rattus norvegicus, UniProt P33533); experiment: Displacement of [3H]Deltorphin from DOR in Sprague-Dawley rat brain membrane after 180 mins by scintillation counting analysis; assay type: cell membranes
Sequence of Delta-type opioid receptor (Rattus norvegicus, UniProt P33533) (P33533 whole entry): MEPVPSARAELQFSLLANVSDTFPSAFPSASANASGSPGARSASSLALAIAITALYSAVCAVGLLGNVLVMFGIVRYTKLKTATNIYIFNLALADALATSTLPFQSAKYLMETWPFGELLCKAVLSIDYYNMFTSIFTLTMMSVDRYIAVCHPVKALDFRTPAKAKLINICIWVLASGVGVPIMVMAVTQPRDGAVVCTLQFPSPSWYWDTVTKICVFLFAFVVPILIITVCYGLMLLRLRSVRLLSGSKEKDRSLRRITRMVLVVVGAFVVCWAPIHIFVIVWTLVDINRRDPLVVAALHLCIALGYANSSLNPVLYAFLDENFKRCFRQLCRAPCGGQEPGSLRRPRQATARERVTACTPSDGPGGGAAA
How it was run: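 Whole brain homogenate from male Sprague-Dawley rats, pre-incubated 30 min at 25 °C to remove endogenous opioids. Six to seven test concentrations; rapid filtration; nonlinear least-squares fit; at least two assays, each in duplicate.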

Row | Compound | Activity [1] | Activity [2] | Activity [3] | Activity [4] | MPE [5] | IC50 [6] | IC50 [7] | Ki [8]
1 | C[C@@H](NC(=O)[C@@H](N)Cc1ccc(O)cc1)C(=O)NCC(=O)N[C@@H](Cc1ccccc1)C(=O)NNC(=O)[C@H](Cc1ccccc1)NC(=O)CNC(=O)[C@@H](C)NC(=O)[C@@H](N)Cc1ccc(O)cc1 [BIPHALIN] | Active | Active | Active | Active | 100% | – | – | –
2 | C[C@@H](NC(=O)C[C@@H](N)Cc1ccc(O)cc1)C(=O)NCC(=O)N[C@@H](Cc1ccccc1)C(=O)N[C@H](CC(=O)N[C@H](C)C(=O)NCC(=O)N[C@@H](Cc1ccccc1)C(N)=O)Cc1ccc(O)cc1 | – | – | – | – | – | 670 nM | 710 nM | 480 nM

Reference: ChEMBL document CHEMBL2321865 (J Med Chem, 2013)
